ChEMBL document CHEMBL1154183, “Structure-based optimization of potent and selective inhibitors of the tyrosine kinase erythropoietin producing human hepatocellular carcinoma receptor B4 (EphB4)” (J Med Chem, 2009)

How the values were obtained:
Ephrin type-B receptor 1 = Ephrin type-B receptor 1 (Homo sapiens, UniProt P54762); test: Inhibition of EphB1 by [gamma33-P]ATP based assay
Outline: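 Radiometric [γ-33P]ATP kinase assay against Eph kinases, following a protocol similar to the Mg-acetate/MgATP filter-binding method.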

[1] = target: Vascular endothelial growth factor receptor 3 (Homo sapiens) (UniProt P35916); test: Binding affinity to FLT4 assessed as percentage of kinase remaining bound to the bead at 1 uM by T7 phage display based binding assay
Outline: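 Kinases expressed as T7 phage fusions (full-length for small kinases, catalytic domain for large). Phage mixed with an immobilized known kinase inhibitor on streptavidin magnetic beads plus test compound at a single 1 μM concentration. Ligand displacement from the ATP site was read by quantitative PCR as % kinase/phage still bead-bound versus DMSO control. Human kinases.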

[2] = target: Mitogen-activated protein kinase 15 (Homo sapiens) (UniProt Q8TD08); test: Inhibition of ERK8 assessed as remaining enzyme activity at 1 uM relative to DMSO
Outline: (§1)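 Dundee kinase panel, radiometric: [γ-33P]ATP (800 cpm/pmol) at 5, 20 or 50 μM, at or below each kinase's ATP Km; 10 mM magnesium acetate; robotic, room temperature, 30 min. Reactions started with MgATP, stopped with orthophosphoric acid, spotted onto P81 filters. Inhibitor tested at a single concentration; mean % activity of duplicates relative to DMSO control.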

[3] = target: Protein kinase C alpha type (Homo sapiens) (UniProt P17252); test: Inhibition of PKCalpha assessed as remaining enzyme activity at 1 uM relative to DMSO
[4] = target: Mitogen-activated protein kinase kinase kinase kinase 2 (Homo sapiens) (UniProt Q12851); test: Inhibition of GCK assessed as remaining enzyme activity at 1 uM relative to DMSO; outline: as §1
[5] = target: Serine/threonine-protein kinase D1 (Homo sapiens) (UniProt Q15139); test: Inhibition of PKD1 assessed as remaining enzyme activity at 1 uM relative to DMSO
[6] = target: Glycogen synthase kinase-3 beta (Homo sapiens) (UniProt P49841); test: Inhibition of GSK3-beta assessed as remaining enzyme activity at 3 uM relative to DMSO; outline: as §1
[7] = Inhibition of PKA assessed as remaining enzyme activity at 3 uM relative to DMSO
Outline: (§2)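 Radiometric kinase assay run robotically at room temperature for 30 min. Contained 10 mM magnesium acetate and [γ-33P]ATP (800 cpm/pmol) at 5, 20 or 50 μM, chosen per kinase to be at or below its ATP Km. Reactions were started with MgATP, stopped with orthophosphoric acid and spotted onto P81 filters. Result is mean % activity of duplicates at one inhibitor concentration versus DMSO control.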

[8] = target: Serine/threonine-protein kinase BRSK2 (Homo sapiens) (UniProt Q8IWQ3); test: Inhibition of BRSK2 assessed as remaining enzyme activity at 3 uM relative to DMSO
Outline: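 Panel assay run robotically at room temperature for 30 min with 10 mM magnesium acetate and [γ-33P]ATP (800 cpm/pmol) at 5, 20 or 50 μM, chosen per kinase to be at or below its ATP Km. Reactions were started with MgATP, stopped with orthophosphoric acid and spotted on P81 filters. Activity is the mean of duplicates at a single inhibitor concentration, as % of DMSO control.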

[9] = target: Serine/threonine-protein kinase pim-1 (Homo sapiens) (UniProt P11309); test: Inhibition of PIM1 assessed as remaining enzyme activity at 3 uM relative to DMSO; outline: as §2
[10] = target: RAC-beta serine/threonine-protein kinase (Homo sapiens) (UniProt P31751); test: Inhibition of PKBbeta assessed as remaining enzyme activity at 3 uM relative to DMSO; outline: as §2
[11] = target: MAP/microtubule affinity-regulating kinase 3 (Homo sapiens) (UniProt P27448); test: Inhibition of MARK3 assessed as remaining enzyme activity at 3 uM relative to DMSO; outline: as §2
[12] = target: Dual specificity tyrosine-phosphorylation-regulated kinase 2 (Homo sapiens) (UniProt Q92630); test: Inhibition of DYRK2 assessed as remaining enzyme activity at 3 uM relative to DMSO; outline: as §1
[13] = target: Serine/threonine-protein kinase 3 (Homo sapiens) (UniProt Q13188); test: Inhibition of MST2 assessed as remaining enzyme activity at 3 uM relative to DMSO; outline: as §2

Chain of Serine/threonine-protein kinase pim-1 (Homo sapiens) (P11309 whole entry, looked up): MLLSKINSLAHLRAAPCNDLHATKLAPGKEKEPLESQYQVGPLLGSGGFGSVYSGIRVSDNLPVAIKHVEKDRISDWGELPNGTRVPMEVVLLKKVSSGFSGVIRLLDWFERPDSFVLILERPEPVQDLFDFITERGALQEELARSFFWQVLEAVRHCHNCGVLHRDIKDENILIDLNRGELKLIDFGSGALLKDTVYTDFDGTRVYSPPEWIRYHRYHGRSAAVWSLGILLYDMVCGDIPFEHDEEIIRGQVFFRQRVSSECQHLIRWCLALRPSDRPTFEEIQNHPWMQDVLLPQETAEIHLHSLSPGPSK
Chain of Ephrin type-B receptor 1 (P54762 whole entry): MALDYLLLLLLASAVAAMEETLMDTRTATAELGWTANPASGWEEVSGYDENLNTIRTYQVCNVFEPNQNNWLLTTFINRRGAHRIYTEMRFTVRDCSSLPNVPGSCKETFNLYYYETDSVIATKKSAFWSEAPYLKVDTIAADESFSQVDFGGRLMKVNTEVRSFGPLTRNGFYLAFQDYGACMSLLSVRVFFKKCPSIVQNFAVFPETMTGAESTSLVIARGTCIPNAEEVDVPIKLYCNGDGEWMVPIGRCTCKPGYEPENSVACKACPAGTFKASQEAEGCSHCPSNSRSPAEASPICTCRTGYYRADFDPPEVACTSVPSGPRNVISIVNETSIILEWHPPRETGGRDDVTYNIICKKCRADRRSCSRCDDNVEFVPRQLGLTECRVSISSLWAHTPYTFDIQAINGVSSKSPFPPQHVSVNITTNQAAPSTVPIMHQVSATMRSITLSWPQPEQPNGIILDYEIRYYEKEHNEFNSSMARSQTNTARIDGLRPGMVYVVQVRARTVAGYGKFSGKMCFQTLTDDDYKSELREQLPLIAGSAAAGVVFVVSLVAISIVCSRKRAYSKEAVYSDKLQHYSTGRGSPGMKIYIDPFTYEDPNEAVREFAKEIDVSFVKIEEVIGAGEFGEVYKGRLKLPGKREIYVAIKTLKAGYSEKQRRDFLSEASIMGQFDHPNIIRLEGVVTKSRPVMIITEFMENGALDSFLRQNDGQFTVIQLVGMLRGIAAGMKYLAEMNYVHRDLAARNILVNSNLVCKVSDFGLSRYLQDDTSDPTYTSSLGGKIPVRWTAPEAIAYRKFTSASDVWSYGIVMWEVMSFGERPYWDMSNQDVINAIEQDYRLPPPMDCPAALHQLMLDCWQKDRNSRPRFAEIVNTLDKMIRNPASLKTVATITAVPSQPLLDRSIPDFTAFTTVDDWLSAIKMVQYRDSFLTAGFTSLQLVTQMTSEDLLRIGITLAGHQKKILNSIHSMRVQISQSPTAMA
Chain of Serine/threonine-protein kinase BRSK2 (Homo sapiens) (Q8IWQ3 whole entry): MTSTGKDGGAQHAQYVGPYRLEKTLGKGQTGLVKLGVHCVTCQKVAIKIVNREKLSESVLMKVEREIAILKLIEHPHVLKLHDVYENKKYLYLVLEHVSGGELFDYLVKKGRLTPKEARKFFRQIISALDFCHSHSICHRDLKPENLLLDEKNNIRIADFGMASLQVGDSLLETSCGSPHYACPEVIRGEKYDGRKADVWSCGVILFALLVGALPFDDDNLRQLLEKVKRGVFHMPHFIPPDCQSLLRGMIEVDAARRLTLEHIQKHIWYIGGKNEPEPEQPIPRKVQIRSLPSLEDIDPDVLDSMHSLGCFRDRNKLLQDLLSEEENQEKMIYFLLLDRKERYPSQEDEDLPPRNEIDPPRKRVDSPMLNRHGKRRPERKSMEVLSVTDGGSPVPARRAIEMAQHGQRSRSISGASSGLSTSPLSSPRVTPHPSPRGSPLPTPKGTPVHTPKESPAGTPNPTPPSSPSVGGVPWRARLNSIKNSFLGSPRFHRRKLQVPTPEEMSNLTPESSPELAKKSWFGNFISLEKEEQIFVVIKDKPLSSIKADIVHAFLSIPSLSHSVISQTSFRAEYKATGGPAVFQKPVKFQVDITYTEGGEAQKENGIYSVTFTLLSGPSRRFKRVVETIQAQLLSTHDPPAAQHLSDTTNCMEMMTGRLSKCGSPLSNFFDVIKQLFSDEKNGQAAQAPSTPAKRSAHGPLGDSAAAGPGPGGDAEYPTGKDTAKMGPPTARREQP
Chain of Glycogen synthase kinase-3 beta (Homo sapiens) (P49841 whole entry, looked up): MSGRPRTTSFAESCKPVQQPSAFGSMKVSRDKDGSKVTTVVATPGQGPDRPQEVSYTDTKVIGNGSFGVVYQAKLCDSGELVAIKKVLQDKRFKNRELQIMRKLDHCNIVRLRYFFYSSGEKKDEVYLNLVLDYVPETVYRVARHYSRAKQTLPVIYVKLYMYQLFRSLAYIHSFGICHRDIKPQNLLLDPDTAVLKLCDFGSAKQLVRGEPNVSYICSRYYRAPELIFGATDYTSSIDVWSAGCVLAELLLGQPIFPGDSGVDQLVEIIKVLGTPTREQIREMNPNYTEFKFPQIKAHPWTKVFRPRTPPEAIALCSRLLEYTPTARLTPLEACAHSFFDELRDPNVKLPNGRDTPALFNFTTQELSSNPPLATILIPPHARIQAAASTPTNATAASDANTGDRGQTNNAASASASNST
Chain of MAP/microtubule affinity-regulating kinase 3 (Homo sapiens) (P27448 whole entry, looked up): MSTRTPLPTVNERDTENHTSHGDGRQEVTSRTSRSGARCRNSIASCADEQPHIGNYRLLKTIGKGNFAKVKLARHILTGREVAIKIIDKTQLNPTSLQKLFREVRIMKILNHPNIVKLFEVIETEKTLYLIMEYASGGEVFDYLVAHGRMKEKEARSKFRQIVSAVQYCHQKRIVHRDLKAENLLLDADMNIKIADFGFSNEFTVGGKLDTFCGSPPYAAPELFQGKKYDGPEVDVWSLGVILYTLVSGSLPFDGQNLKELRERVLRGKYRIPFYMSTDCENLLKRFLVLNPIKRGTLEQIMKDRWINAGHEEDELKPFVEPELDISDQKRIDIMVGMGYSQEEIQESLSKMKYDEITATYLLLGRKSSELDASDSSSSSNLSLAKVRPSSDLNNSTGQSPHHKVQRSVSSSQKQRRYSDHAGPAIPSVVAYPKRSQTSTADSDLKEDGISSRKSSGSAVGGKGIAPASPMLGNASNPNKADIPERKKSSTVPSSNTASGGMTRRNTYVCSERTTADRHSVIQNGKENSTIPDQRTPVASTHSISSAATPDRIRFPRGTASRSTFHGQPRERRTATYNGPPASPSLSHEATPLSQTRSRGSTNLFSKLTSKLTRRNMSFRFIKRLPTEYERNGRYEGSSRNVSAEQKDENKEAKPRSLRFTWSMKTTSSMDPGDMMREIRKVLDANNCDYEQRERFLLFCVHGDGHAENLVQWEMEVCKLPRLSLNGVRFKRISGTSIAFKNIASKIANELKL
Chain of Mitogen-activated protein kinase kinase kinase kinase 2 (Homo sapiens) (Q12851 whole entry): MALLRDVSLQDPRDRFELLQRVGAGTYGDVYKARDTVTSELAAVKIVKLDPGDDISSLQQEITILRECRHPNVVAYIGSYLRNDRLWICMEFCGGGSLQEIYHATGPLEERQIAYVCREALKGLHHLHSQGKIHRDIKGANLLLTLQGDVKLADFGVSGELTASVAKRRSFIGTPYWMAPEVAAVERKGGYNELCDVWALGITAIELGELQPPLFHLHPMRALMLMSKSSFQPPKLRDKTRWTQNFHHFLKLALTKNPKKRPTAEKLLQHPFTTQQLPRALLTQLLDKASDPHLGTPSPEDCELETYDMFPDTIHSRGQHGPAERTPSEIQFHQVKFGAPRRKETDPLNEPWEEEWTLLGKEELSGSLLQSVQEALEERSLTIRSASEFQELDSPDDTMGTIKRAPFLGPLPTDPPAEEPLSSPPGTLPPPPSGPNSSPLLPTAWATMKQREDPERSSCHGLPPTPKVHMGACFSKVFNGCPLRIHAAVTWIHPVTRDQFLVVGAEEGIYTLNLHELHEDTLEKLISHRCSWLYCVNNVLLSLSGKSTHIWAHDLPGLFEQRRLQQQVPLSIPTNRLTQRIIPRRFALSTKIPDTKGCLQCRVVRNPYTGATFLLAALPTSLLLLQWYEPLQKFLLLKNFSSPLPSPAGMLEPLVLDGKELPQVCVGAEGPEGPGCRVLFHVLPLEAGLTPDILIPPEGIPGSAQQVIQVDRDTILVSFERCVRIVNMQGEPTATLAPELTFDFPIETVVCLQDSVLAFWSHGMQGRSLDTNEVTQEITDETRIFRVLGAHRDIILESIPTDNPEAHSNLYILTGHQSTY
Chain of Serine/threonine-protein kinase D1 (Homo sapiens) (Q15139 whole entry): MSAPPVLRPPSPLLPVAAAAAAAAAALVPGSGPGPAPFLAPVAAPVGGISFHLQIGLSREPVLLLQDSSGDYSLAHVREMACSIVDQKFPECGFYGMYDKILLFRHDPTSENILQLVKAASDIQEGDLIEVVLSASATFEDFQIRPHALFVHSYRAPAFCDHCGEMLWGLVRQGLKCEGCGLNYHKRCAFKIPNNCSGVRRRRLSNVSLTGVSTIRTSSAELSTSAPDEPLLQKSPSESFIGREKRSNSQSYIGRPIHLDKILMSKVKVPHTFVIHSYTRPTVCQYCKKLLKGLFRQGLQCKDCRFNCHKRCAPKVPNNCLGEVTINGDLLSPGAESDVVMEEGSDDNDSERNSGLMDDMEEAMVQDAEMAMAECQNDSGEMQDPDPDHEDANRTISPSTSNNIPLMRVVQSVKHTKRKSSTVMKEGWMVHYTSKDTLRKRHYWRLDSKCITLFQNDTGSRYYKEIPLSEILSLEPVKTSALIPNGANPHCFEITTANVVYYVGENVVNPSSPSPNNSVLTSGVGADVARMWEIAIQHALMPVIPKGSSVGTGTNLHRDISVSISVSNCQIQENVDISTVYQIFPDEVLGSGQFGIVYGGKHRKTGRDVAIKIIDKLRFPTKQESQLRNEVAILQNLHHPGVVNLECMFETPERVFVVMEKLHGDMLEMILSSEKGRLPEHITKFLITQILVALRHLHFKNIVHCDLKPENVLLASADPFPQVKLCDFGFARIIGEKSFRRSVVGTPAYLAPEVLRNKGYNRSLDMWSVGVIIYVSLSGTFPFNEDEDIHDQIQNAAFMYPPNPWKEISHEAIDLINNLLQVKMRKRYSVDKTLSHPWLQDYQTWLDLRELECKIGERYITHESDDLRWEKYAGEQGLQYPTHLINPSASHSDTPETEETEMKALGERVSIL

| IC50 (Ephrin type-B receptor 1) | Activity [1] | Activity [3] | Activity [4] | Activity [5] | Activity [6] | Activity [7] | Activity [8] | Activity [9] | Activity [10] | Activity [11] | Activity [12] | Activity [13] | Compound | Activity [2] |
| --- | --- | --- | --- | --- | --- | --- | --- | --- | --- | --- | --- | --- | --- | --- |
| 1.1 nM | 93% | 92% | 22% | 92% | – | – | – | – | – | – | – | – | COc1ccccc1-n1c(-c2cc(O)ccc2C)cn2c3c(=O)[nH]c(=O)n(C)c3nc12 | 97% |
| – | – | – | – | – | 102% | 92% | 81% | 96% | 104% | 111% | 94% | 95% | COc1ccccc1-n1c(-c2ccccc2C)cn2c3c(=O)[nH]c(=O)n(C)c3nc12 | – |
